Source: PubChem (several laboratories)
This is a sample that favours compounds with a hit; in the whole collection about 1.7% have one here.
Arr AP2 block: human beta-arrestin and AP2 interaction inhibition. FITC-arrestin peptide / GST-AP2 beads, flow cytometry; AP2 beta2 appendage carries R879A mutation. inhibition, % at 10 µM. 340,000 compounds, 0.31% hits. AID 504490;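 active means inhibition above a set limit, near 3 SD of compounds lacking own fluorescence, cut at about 54% in these data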;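 further: plate controls were DMSO wells for no effect and 5 µM unlabelled arrestin peptide for full effect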
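System: GST-AP2 R879A glutathione beads. Medium: PBS with 0.05% Tween 20 and 0.1% BSA. Also added: FITC-arrestin peptide, 50 nM. Incubation: 12 min plus 1 h, RT. Measured by: high-throughput flow cytometry of beads, ex 488, em 535 nm. Evaluation: percent drop in bead-associated FITC signal.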
Efflux pump mplx: antifungal efflux pump inhibition, Nile Red retention; S. cerevisiae Candida pump triplex; inhibition, % at 10 µM; 330,000 compounds, 0.44% hits; AID 485275;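 active means plate passing quality check with inhibition over a set limit, or well fluorescence over plate mean plus 4 SD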;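 further: Nile Red retained in pooled yeast measured as flow cytometry median fluorescence; 0% = buffer negative control and 100% = Enniatin B positive control; higher means more Nile Red kept so more efflux inhibition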
DSG3 Ab inh: inhibitors of pemphigus antibody binding to human desmoglein-3; 310,000 compounds, 0.48% hits; DSG3-coupled beads, scFv-anti-DSG3-GFP binding, flow cytometry; hits give low values; AID 588358; binding (percent of control), % at 10 µM; P32926;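 active means binding more than 3 SD below its plate's average and above zero; inconclusive means below that plate limit but binding exactly zero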;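 further: hits lower antibody fragment binding to DSG3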
Target sequence (P32926 whole entry, looked up, the tested form may be a part): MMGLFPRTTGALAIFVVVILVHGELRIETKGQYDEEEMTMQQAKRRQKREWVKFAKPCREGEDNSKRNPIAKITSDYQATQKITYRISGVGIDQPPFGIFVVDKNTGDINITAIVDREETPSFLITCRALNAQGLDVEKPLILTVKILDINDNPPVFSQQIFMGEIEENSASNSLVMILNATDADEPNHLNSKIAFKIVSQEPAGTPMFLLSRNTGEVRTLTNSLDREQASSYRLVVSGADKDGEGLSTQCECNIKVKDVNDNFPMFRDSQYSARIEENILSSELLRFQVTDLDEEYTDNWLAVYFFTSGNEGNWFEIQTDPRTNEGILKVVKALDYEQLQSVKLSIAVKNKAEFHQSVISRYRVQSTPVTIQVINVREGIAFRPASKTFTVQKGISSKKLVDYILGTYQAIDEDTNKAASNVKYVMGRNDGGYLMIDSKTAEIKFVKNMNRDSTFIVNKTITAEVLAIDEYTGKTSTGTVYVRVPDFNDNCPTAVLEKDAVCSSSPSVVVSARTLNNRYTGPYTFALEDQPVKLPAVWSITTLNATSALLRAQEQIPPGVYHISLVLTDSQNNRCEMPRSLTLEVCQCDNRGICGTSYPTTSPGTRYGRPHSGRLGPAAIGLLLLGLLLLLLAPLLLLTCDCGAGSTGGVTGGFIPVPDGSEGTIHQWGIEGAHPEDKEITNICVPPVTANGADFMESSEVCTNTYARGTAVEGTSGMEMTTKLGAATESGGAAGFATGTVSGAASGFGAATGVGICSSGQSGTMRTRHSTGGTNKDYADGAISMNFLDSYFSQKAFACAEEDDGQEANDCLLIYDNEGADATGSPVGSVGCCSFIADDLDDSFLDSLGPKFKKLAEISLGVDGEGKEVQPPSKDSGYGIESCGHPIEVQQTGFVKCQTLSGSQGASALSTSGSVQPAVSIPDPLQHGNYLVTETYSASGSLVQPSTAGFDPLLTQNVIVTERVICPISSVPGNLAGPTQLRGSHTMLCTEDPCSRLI
Neddyl block: blocks human cullin neddylation. P61081+Q13564. TR-FRET cullin neddylation, biochemical. inhibition, % at 25 µM. 360,000 compounds, 0.58% hits; in the data active means inhibition above about 36%
Neddyl inh conf: confirmation of human cullin neddylation inhibitors. TR-FRET cullin neddylation biochemical assay. shares compounds with Neddyl block. calls only at 25 µM. 1,800 compounds, 13% hits; in the data active means inhibition above about 40%;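 further: neddylation substrate is the cullin 1 ring ligase complex with SKP2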
The depositor's hits bear a star; i = inactive; ? = inconclusive; . = no result given; + = active, no number.

SMILES	Arr AP2 block	Efflux pump mplx	DSG3 Ab inh	Neddyl block	Neddyl inh conf
Cc1oc(-c2cccc(F)c2)nc1CN(Cc1ccccc1)C[C@@H]1CCC(=O)N1	9	0	104	11	.
CC(C)(C)c1ccc(OCCCC(=O)NNC(=O)c2ccccc2O)cc1	-7	0	98	25	.
CC(C)[N+]1=C2C=CC=CC=C2SC12C([N+](=O)[O-])=CC(=[N+]([O-])[O-])C=C2[N+](=O)[O-] (centres undefined)	23	0	66*	44*	i
Brc1ccc(-c2ccc(/C=N/Nc3nc(N4CCOCC4)nc(N4CCOCC4)n3)o2)cc1	10	0	108	46*	i
CCC(=O)N/C(N)=N/c1nc(C)c2cc(OC)ccc2n1	-2	0	98	46*	+
O=C1C(Cc2ccccc2)Nc2ncnc(N3CCOCC3)c2N1Cc1ccc(Cl)cc1 (centres undefined)	-10	0	97	-16	.
OCCN1CCN(CC/C=C2/c3ccccc3CSc3ccccc32)CC1	3	0	107	9	.
CCCc1cc(=O)oc2cc(C)cc(OC(C)C(=O)NCc3cccnc3)c12 (centres undefined)	-7	1	99	.	.
CCOC(=O)c1snc2c(=O)[nH]cnc12	9	0	98	49*	i
Cc1cc(-n2c(C)cc(C(=O)COc3ccc4ccc(=O)oc4c3)c2C)no1	-9	0	125	55*	.
COc1c(C)cc(S(=O)(=O)NCCN2CCOCC2)c(C)c1C	10	0	111	-1	.
C=CCNc1ncnc2c1cnn2-c1ccc(OC)cc1	18	0	106	46*	i
CCOc1cc(S(=O)(=O)NCc2ccco2)c(OCC)cc1-n1cnnn1	1	0	93	43*	.
COc1ccc(N2C(=O)c3ccccc3NC2(C)C)cc1	9	0	115	.	.
Nc1nc2n(n1)C(c1cccc(Br)c1)CC(c1ccc(F)cc1)N2 (centres undefined)	-7	0	104	39*	i
COc1ccc(/C=N/NC(=O)Cc2cc(OC)c(OC)cc2[N+](=O)[O-])cc1	12	0	105	-17	.
COCCOC(=O)C1=C(C)NC(C)=C(C(=O)OCCOC)C1/C=C/c1ccccc1OC	14	0	109	43*	.
COc1ccc(CC(NC(C)=O)C(=O)NC2CCN(c3nc(C)cc(C)c3C#N)CC2)c(OC)c1 (centres undefined)	-1	1	90	41*	i
CCOC(=O)[C@H]1[C@H]2COc3ccc(Cl)cc3[C@H]2N2C(=O)CNC(=O)[C@@]12C	-2	0	99	7	.
COc1cc2ccnc(C=NO)c2cc1OC	.	.	106	41*	i
COC(=O)c1ccc(Cn2cc(Cl)cn2)o1	12	0	106	11	.
CCOC(=O)Nc1ccc2c(CN3CCN(S(=O)(=O)c4ccc(C(C)C)cc4)CC3)cc(=O)oc2c1	-3	0	102	-66	.
CC(OC(=O)c1cccc(-n2cnnn2)c1)C(=O)N(C)c1ccccc1 (centres undefined)	4	0	.	0	.
CCc1ccc2oc(-c3ccc(OC)cc3)cc(=Nc3cccc(C(=O)O)c3)c2c1	-1	0	106	43*	i
Cc1csc(NC(=O)c2cc(=O)[nH]c3ccc(S(=O)(=O)N4CCOCC4)cc23)n1	-6	0	126	57*	.
SMILES	Arr AP2 block	Efflux pump mplx	DSG3 Ab inh	Neddyl block	Neddyl inh conf
O=C(O)c1cccc(Nc2c3ccccc3nc3ccccc23)c1	15	0	96	41*	i
CN1CCN(CCC(=O)Nc2ccc3c(c2)OCO3)CC1	4	0	103	-1	.
CC1C=CCC2C(=O)N(c3cccc(C(=O)NCc4ccccc4)c3)C(=O)C12 (centres undefined)	1	0	105	8	.
O=C(CCN1CCCCO1)N1CCCC(Nc2ccc(F)cc2)C1 (centres undefined)	6	0	101	0	.
Cc1cc(N2CCOCC2)nc2ccc(NC(=S)NC(C)C)cc12	3	0	97	50*	i
Cc1nc(N)sc1-c1csc(Nc2ncccn2)n1	15	.	-54*	-8	.
CCOc1ccc(C2/C(=C(/O)c3ccc4c(c3)CC(C)O4)C(=O)C(=O)N2CCCn2ccnc2)cc1OCC (centres undefined)	-11	0	88	-10	.
COc1ccc(S(=O)(=O)N2CCOC2CNC(=O)C(=O)NCCCN(C)C)cc1C (centres undefined)	-24	2	.	11	.
Cc1[nH]nc2c1C(c1ccccc1)C1=C(CC(C)(C)CC1=O)N2 (centres undefined)	4	0	102	i	.
Cc1ccc(Cl)cc1N1CCN(C2CCCCC2NS(=O)(=O)c2ccccc2)CC1 (centres undefined)	-6	0	.	-7	.
NS(=O)(=O)c1ccc(-c2ccc(/C=N/Nc3ccc(C(=O)O)cc3)o2)cc1	38	0	95	43*	i
Cc1cc(C(=O)NNc2c(Cl)cccc2Cl)n(C(C)(C)C)n1	-4	0	100	5	.
Cc1ccc(O)c(C(=O)CC(=O)c2ccc(C(C)(C)C)cc2)c1	-6	0	117	-3	.
S=c1[nH]nc(-c2cc(-c3ccccc3)n[nH]2)n1/N=C/C=C/c1ccco1	37	0	110	70*	i
O=C(COc1cc(F)ccc1[N+](=O)[O-])N1N=C(c2cccs2)CC1c1ccco1 (centres undefined)	-4	0	101	-6	.
CCN(c1ccc(OC)cc1)S(=O)(=O)c1nnc(NC(=O)COc2ccccc2)s1	-6	0	98	1	.
O=[N+]([O-])c1ccccc1N/N=C/c1ccc2c(c1)OCO2	18	.	92	-4	.
CC(C)Sc1nnc(-c2ccc(S(=O)(=O)N3CCOCC3)cc2)n1C	11	0	123	44*	i
CC[C@]12CCCN3CCc4c(n(c5ccccc45)[C@](O)(C(=O)OC)C1)[C@@H]32	-4	0	107	43*	i
Cc1ccc(-c2c[n+](CC(=O)Nc3c(C)cccc3C)c3n2CCC3)cc1	-2	0	102	-9	.
CCCN(CCC)S(=O)(=O)c1ccc(C(=O)Nc2cc3oc4ccccc4c3cc2OC)cc1	4	0	99	45*	i
O=C(CCn1c(=O)c2ccccc2n(CC(=O)NC2CCCC2)c1=O)NCCc1ccc(Cl)cc1	-15	0	.	-15	.
COc1cc2c(cc1OC)C(C1C(=O)CC(C)(C)CC1=O)N(C(=O)CCl)CC2 (centres undefined)	6	0	85	41*	i
O=C(Nc1ccc(S(=O)(=O)N2CCCCC2)cc1)C1CC(=O)N(Cc2ccccc2)C1 (centres undefined)	3	0	110	13	.
CCOCCN1CCN(c2c(C)c(C)nc3cc(-c4cc(OC)cc(OC)c4)nn23)CC1	-5	1	101	45*	i
CC(C)Cc1csc(NC(=O)c2ccc(Cl)cc2)c1C(=O)O	37	-1	100	45*	i
